Data published in ChEMBL document CHEMBL3612064, “Oxidative Reactivities of 2-Furylquinolines: Ubiquitous Scaffolds in Common High-Throughput Screening Libraries” (J Med Chem, 2015).
Where “and” joins values, the source holds several entries; their conditions need not be identical. Equal values may be shown once. Calls of active or inactive are those of the source. No cut-off for these calls is given here.

How the values were obtained:
[1] = Stability in DMSO solution assessed as parent compound remaining at 10 mM incubated for 38 days exposed to laboratory air by HPLC method
[2] = Drug metabolism assessed as compound formation using compound-1 by LC-MS method; type: physicochemical
How it was run: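 10 mM DMSO stocks were gently shaken at 25 °C open to air and analysed on day 38 by LC-MS. The LC-MS used a C18 column (0.5 × 150 mm, 5 μm) at 15 μL/min with trifluoroacetic and formic acid modifiers, and an ion-trap MS in positive-ion mode. Decomposition products were scored as detected or not detected.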

[3] = Drug metabolism assessed as oxidative compound decompostion after irradiation with visible light under oxygen-saturated environment in presence of rose bengal photosensitizer using compound-1 by LC/MS method; type: physicochemical
[4] = target: T1, DNA dC->dU-editing enzyme APOBEC-3G (Homo sapiens, UniProt Q9HC16); assay: Inhibition of APOBEC3G (unknown origin) assessed as remaining enzyme activity at 200 uM using ssDNA oligomer 5'-6-FAM-AAA-TAT-TCC-CTA-ATA-GAT-AAT-GTG-A-TAMRA-3' by fluorescence-based deamination assay
How it was run: (§1)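 Recombinant A3G was expressed and purified. A freshly prepared DMSO stock (day 0) was tested in dose response up to 200 μM. The read-out was the fluorescence-based ssDNA C-to-U deamination assay with a 5'-6-FAM/3'-TAMRA oligo, detected after uracil DNA glycosylase processing. Performed in triplicate, mean ± SD.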

[5] = Drug metabolism in DMSO solution assessed as compound formation incubated for 38 days exposed to laboratory air by LC/MS method; type: physicochemical; conditions: 912 h
[6] = Toxicity against HEK293T cells assessed as cell viability at 50 uM incubated for 5 days; type: cell-based, HEK-293T; conditions: human, read-out: Activity
[7] = target: T1, DNA dC->dU-editing enzyme APOBEC-3G; assay: Inhibition of APOBEC3G (unknown origin) assessed as remaining enzyme activity at 200 uM incubated for 21 days using ssDNA oligomer 5'-6-FAM-AAA-TAT-TCC-CTA-ATA-GAT-AAT-GTG-A-TAMRA-3' by fluorescence-based deamination assay
How it was run: (§2)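 A DMSO stock of the compound was aged in a closed microcentrifuge tube at 20-22 °C on the bench. The same stock was re-tested against recombinant A3G in dose response up to 200 μM at days 3, 21, 38 and 72. The assay was the fluorescence-based C-to-U deamination assay on a 6-FAM/TAMRA ssDNA oligo, with uracil DNA glycosylase in the read-out. Triplicates, mean ± SD.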

[8] = target: T1, DNA dC->dU-editing enzyme APOBEC-3G; assay: Inhibition of APOBEC3G (unknown origin) assessed as remaining enzyme activity at 200 uM incubated for 38 days using ssDNA oligomer 5'-6-FAM-AAA-TAT-TCC-CTA-ATA-GAT-AAT-GTG-A-TAMRA-3' by fluorescence-based deamination assay
How it was run: as §2

[9] = target: T1, DNA dC->dU-editing enzyme APOBEC-3G; assay: Inhibition of APOBEC3G (unknown origin) assessed as remaining enzyme activity at 200 uM incubated for 3 days using ssDNA oligomer 5'-6-FAM-AAA-TAT-TCC-CTA-ATA-GAT-AAT-GTG-A-TAMRA-3' by fluorescence-based deamination assay
How it was run: as §2

[10] = target: T1, DNA dC->dU-editing enzyme APOBEC-3G; assay: Inhibition of APOBEC3G (unknown origin) fluorescence-based ssDNA C-to-U deaminase assay
[11] = target: T1, DNA dC->dU-editing enzyme APOBEC-3G; assay: Inhibition of APOBEC3G (unknown origin) up to 200 uM using ssDNA oligomer 5'-6-FAM-AAA-TAT-TCC-CTA-ATA-GAT-AAT-GTG-A-TAMRA-3' by fluorescence-based deamination assay
How it was run: as §1

[12] = target: T1, DNA dC->dU-editing enzyme APOBEC-3G; assay: Inhibition of APOBEC3G (unknown origin) up to 200 uM incubated for 3 to 72 days using ssDNA oligomer 5'-6-FAM-AAA-TAT-TCC-CTA-ATA-GAT-AAT-GTG-A-TAMRA-3' by fluorescence-based deamination assay; conditions: TDE = time-dependent effect
How it was run: as §2

[13] = Drug metabolism assessed as oxidative compound decompostion after irradiation with visible light under oxygen-saturated environment using [18]O2 in presence of rose bengal photosensitizer using by LC/MS method; type: physicochemical
[14] = target: DNA dC->dU-editing enzyme APOBEC-3A (Homo sapiens, UniProt P31941); assay: Inhibition of APOBEC3A (unknown origin) by fluorescence-based ssDNA C-to-U deaminase assay
How it was run: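 Recombinant purified A3A was tested in dose-response up to 200 μM, with compound from DMSO stock. C-to-U deamination was read by fluorescence from the 6-FAM/TAMRA-labelled probe in a coupled uracil DNA glycosylase step, and IC50 was taken from the dose-response curve.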

[15] = target: T1, DNA dC->dU-editing enzyme APOBEC-3G; assay: Inhibition of APOBEC3G (unknown origin) assessed as remaining enzyme activity at 200 uM incubated for […] using ssDNA oligomer 5'-6-FAM-AAA-TAT-TCC-CTA-ATA-GAT-AAT-GTG-A-TAMRA-3' by fluorescence-based deamination assay
[16] = target: T1, DNA dC->dU-editing enzyme APOBEC-3G; assay: Inhibition of APOBEC3G (unknown origin) using ssDNA oligomer 5'-6-FAM-AAA-TAT-TCC-CTA-ATA-GAT-AAT-GTG-A-TAMRA-3' by fluorescence-based deamination assay
How it was run: as §1

[17] = Drug level assessed as compound formation using compound-1 in DMSO incubated for 16 months by 1H and 13C NMR method; type: physicochemical; conditions: 11688 h
[18] = Drug level assessed as compound formation using compound-1 in DMSO incubated for 16 months by IR method; type: physicochemical; conditions: 11688 h
[19] = Drug metabolism assessed as formation of oxidative decomposition products by LC-MS method; type: physicochemical
[20] = target: T1, DNA dC->dU-editing enzyme APOBEC-3G; assay: Inhibition of APOBEC3G (unknown origin) assessed as reduction enzyme efficiency at 200 uM using ssDNA oligomer 5'-6-FAM-AAA-TAT-TCC-CTA-ATA-GAT-AAT-GTG-A-TAMRA-3' by fluorescence-based deamination assay
How it was run: as §1

[21] = Drug level assessed as compound formation using compound-1 in DMSO incubated for 16 months by LC-MS method; type: physicochemical; conditions: 11688 h

T1 sequence (Q9HC16 whole entry): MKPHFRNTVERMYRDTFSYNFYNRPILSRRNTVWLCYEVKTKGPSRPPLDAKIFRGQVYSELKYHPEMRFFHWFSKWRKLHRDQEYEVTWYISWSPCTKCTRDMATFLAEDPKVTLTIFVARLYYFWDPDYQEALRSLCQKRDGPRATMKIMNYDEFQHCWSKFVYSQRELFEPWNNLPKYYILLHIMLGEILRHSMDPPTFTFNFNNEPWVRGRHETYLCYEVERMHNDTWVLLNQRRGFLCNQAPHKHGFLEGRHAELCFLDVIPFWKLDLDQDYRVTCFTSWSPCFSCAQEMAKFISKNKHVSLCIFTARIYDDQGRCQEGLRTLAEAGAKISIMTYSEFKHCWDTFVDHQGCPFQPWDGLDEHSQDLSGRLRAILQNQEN
Chain of DNA dC->dU-editing enzyme APOBEC-3A (P31941 whole entry): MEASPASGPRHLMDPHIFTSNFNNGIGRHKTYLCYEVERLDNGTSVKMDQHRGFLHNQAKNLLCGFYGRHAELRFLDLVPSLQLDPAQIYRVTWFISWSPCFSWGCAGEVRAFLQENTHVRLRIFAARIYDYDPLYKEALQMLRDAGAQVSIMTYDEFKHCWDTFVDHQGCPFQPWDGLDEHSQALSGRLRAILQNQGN

O=C(O)c1cc(-c2ccco2)nc2ccccc12
remaining at 912 h, 10000 µM [1]: 69%

Cc1ccc(-c2cc(C(=O)O)c3ccccc3c2)o1
remaining at 912 h, 10000 µM [1]: 82%

Cc1ccc(-c2ccc3ccccc3n2)o1
remaining at 912 h, 10000 µM [1]: 102%

CC1(OO)C=CC(O)(c2cc(C(=O)Nc3nnc(-c4ccncc4)s3)c3ccccc3n2)O1 (configuration not stated)
Drug metabolism [2]: metabolite_detected
Drug metabolism [3]: metabolite_detected
inhibition [4]: inactive

Cc1ccc(-c2cc(C(=O)Nc3nnc(-c4ccncc4)s3)c3ccccc3c2)o1
remaining at 912 h, 10000 µM [1]: 25%

O=C(O)c1cc(C(=O)Nc2nnc(-c3ccncc3)s2)c2ccccc2n1
Drug metabolism [5]: metabolite_detected
Drug metabolism [2]: metabolite_detected
Drug metabolism [3]: metabolite_detected
Activity [4]: 43%

Cc1ccc(-c2cc(C(=O)Nc3nnc(-c4ccncc4)s3)c3ccccc3n2)o1
viability at 120 h, 50 µM [6]: > 85%
Activity [7]: 55%
Activity [8]: 29%
Activity [9]: 82%
IC50 [10]: 10.8 µM and 50.3 µM
inhibition [11]: inactive
inhibition [12]: tde
Drug metabolism [13]: metabolite_detected
IC50 [14]: 2.8 µM and 9.8 µM
Activity [15]: 29%
remaining at 912 h, 10000 µM [1]: 6%

COc1ccc(CCNC(=O)c2cc(-c3ccc(C)o3)nc3ccccc23)cc1
remaining at 912 h, 10000 µM [1]: 84%

Cc1ccc(-c2cc(C(=O)Nc3nnc(-c4ccncc4)s3)ccn2)o1
remaining at 912 h, 10000 µM [1]: 34%

Cc1cccc(NC(=O)c2cc(-c3ccc(C)o3)nc3ccccc23)n1
remaining at 912 h, 10000 µM [1]: 73%

O=C(Nc1nnc(-c2ccncc2)s1)c1cc(-c2ccco2)nc2ccccc12
remaining at 912 h, 10000 µM [1]: 101%

c1coc(-c2ccc3ccccc3n2)c1
remaining at 912 h, 10000 µM [1]: 117%

CC1(O)C=CC(OO)(c2cc(C(=O)Nc3nnc(-c4ccncc4)s3)c3ccccc3n2)O1 (configuration not stated)
Drug metabolism [2]: metabolite_detected
Drug metabolism [3]: metabolite_detected
inhibition [4]: inactive

O=C(O)c1cc(-c2ccco2)cc2ccccc12
remaining at 912 h, 10000 µM [1]: 89%

O=C(O)/C=C\C(=O)c1cc(C(=O)Nc2nnc(-c3ccncc3)s2)c2ccccc2n1
Drug metabolism [5]: metabolite_detected

Cc1ccc(-c2cc(C(=O)O)ccn2)o1
remaining at 912 h, 10000 µM [1]: 85%

Cc1ccc(-c2cc(C(=O)NC3CCCCC3)c3ccccc3n2)o1
remaining at 912 h, 10000 µM [1]: 54%

COC(=O)c1cc(NC(=O)c2cc(-c3ccc(C)o3)nc3ccccc23)cc(C(=O)OC)c1
remaining at 912 h, 10000 µM [1]: 19%

O=C(NNC(=O)c1cc(-c2ccco2)nc2ccccc12)NC1CCCCC1
remaining at 912 h, 10000 µM [1]: 64%

CC(=O)/C=C\C(=O)c1cc(C(=O)Nc2nnc(-c3ccncc3)s2)c2ccccc2n1
Drug metabolism [5]: metabolite_detected
Drug metabolism [2]: metabolite_detected
Drug metabolism [3]: metabolite_detected
IC50 [16]: 20 µM

O=CCC(=O)c1cc(C(=O)Nc2nnc(-c3ccncc3)s2)c2ccccc2n1
Drug metabolism [5]: metabolite_detected

O=C(Nc1nnc(-c2ccncc2)s1)c1cc(-c2ccco2)cc2ccccc12
remaining at 912 h, 10000 µM [1]: 0%

Nc1nnc(-c2ccncc2)s1
inhibition [4]: inactive

Cc1ccc(-c2cc(C(=O)NC(C)C3CCCO3)c3ccccc3n2)o1 (configuration not stated)
remaining at 912 h, 10000 µM [1]: 55%

O=C(Nc1nnc(-c2ccncc2)s1)c1ccnc(-c2ccco2)c1
remaining at 912 h, 10000 µM [1]: 90%

O=C(Nc1nnc(-c2ccncc2)s1)c1cc(=O)[nH]c2ccccc12
Drug metabolism [17]: metabolite_detected
Drug metabolism [5]: metabolite_detected
Drug metabolism [18]: metabolite_detected
Drug metabolism [19]: metabolite_detected
Drug metabolism [3]: metabolite_detected
inhibition [20]: 50%
Drug metabolism [21]: metabolite_detected
Activity [4]: 83%

O=C(O)c1ccnc(-c2ccco2)c1
remaining at 912 h, 10000 µM [1]: 92%

Cc1ccc(-c2cc(C(=O)N3CCN(S(C)(=O)=O)CC3)c3ccccc3n2)o1
remaining at 912 h, 10000 µM [1]: 26%

Cc1ccc(-c2cc(C(=O)O)c3ccccc3n2)o1
remaining at 912 h, 10000 µM [1]: 83%

Cc1ccc(-c2cc(C(=O)NCc3ccc4c(c3)OCO4)c3ccccc3n2)o1
remaining at 912 h, 10000 µM [1]: 56%
